CXCR6 block = CXCR6 receptor inhibitors, primary screen, cell-based, beta-arrestin, luminescence, CHO-K1 PathHunter, 1536-well; inhibition, % at 20 µM; AID 602244, 2012; C-X-C chemokine receptor type 6 (Homo sapiens), O00574; actives 0.36% (n = 360,000); in the data active = inhibition above about 34%, passing the limit was not always enough;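 also: antagonist mode with CXCL16 agonist at 10 nM final; 0% = 10 nM CXCL16 with DMSO and 100% = unstimulated wells without agonist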
APJ antagonist = antagonists of human apelin receptor APJ, primary screen, CHO-K1 cells, beta-arrestin complementation, luminescence; actives 0.32% (n = 330,000); inhibition, % at 20 µM; P35414;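 active = inhibition above about 40% at 20 µM, limit read from the data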;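 also: cells challenged with 10 nM apelin-13 agonist together with compound; plate controls were apelin-13 plus DMSO wells for no effect and DMSO wells lacking apelin-13 for full effect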
APJ agonist = agonists of human apelin receptor APJ, primary screen, CHO-K1 cells, PathHunter beta-arrestin, luminescence; P35414; 0% DMSO wells, 100% apelin; activation, % at 20 µM; actives 0.11% (n = 330,000);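 active = activation more than six SD over the plate average, tested at 20 µM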;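 also: 0% = DMSO alone and 100% = apelin-13 at 10 nM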
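Material: CHO-K1 APJ beta-arrestin complementation cell line; Input: cell density 1000 per well; Incubation: compound stimulation 90 min at 25 °C, detection 60 min; Signal: luminescence from split beta-galactosidase complementation, Galacton Star/Emerald II substrate; Controls: DMSO-only wells as negative, 10 nM Apelin-13 as positive control.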
CCR6 antagonist = CCR6 receptor antagonists, primary screen, cell-based, CHO-K1, luminescence, beta-arrestin, uHTS. CHO-K1 CCR6 PathHunter beta-arrestin, CCL20-stimulated. inhibition, % at 20 µM. actives 0.49% (n = 340,000). AID 493098, 2011. C-C chemokine receptor type 6 (Homo sapiens), P51684;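 active = compounds whose inhibition of the agonist-driven luminescence signal at 20 µM reaches about 50%, limit read from the data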;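 also: cells stimulated with CCL20 at 14 nM final; plate controls were DMSO with CCL20 for no effect and DMSO without agonist for full effect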
Target sequence (P51684 whole entry, looked up): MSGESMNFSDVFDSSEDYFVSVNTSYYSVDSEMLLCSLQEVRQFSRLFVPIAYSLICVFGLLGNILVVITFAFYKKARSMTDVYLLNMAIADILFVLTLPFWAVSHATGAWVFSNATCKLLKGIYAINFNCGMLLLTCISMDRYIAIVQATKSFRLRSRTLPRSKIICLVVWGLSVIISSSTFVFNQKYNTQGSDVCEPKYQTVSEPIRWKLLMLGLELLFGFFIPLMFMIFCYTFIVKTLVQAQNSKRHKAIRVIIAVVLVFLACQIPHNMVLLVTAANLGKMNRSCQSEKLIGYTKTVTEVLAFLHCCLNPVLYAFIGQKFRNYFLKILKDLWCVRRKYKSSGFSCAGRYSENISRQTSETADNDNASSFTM
EBI2 block = EBI2 receptor antagonists, beta-arrestin recruitment, primary screen, cell-based, luminescence, 7a,25-OHC stimulation, uHTS; G-protein coupled receptor 183 (Homo sapiens), P32249; 7a,25-OHC stimulated; inhibition, % at 5 µM; actives 0.81% (n = 360,000); AID 651636, 2012; in the data active = inhibition above about 38%;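 also: enzyme fragment complementation signal reports receptor beta-arrestin coupling in cells; 0% = agonist plus DMSO wells and 100% = wells without agonist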
H9c2 TAG inh = inhibitors of triacylglycerol accumulation, primary screen, cell-based, uHTS, fluorescence, H9c2. AID 651582, 2012. inhibition, % at 12.5 µM. actives 0.66% (n = 230,000). H9c2 cells, Nile Red lipid (TAG) fluorescence; cells loaded with 200 µM oleic acid;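 active = pattern-corrected inhibition of lipid staining of at least 50% with the nuclear-stain viability signal not falling by more than 50%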;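 also: 0% = DMSO wells and 100% = triacsin C control wells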
TAG conf = triacylglycerol accumulation inhibitors, retest, confirmation, cell-based, single concentration, Nile Red fluorescence, H9c2. shares compounds with H9c2 TAG inh. H9c2 lipid accumulation; cells loaded with 200 µM oleic acid. inhibition, % at 12.5 µM. actives 71% (n = 990). AID 651629, 2012;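 active = mean inhibition across replicates of 40% or more; inactive = mean inhibition below 40%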;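 also: plate controls were DMSO only wells for no effect and Triacsin C treated wells for full effect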
An asterisk follows results filed as active; · = no result shown. In the library only some 1.9% were active in any assay of this set; here they are far more common.

SMILES	CXCR6 block	APJ antagonist	APJ agonist	CCR6 antagonist	EBI2 block	H9c2 TAG inh	TAG conf
COC(=O)[C@@]1(Cc2ccccc2)[C@H]2C(=O)N(Cc3ccccc3)C(=O)[C@H]2[C@H]2CN=C(SCc3ccc(Cl)cc3)N21	7	·	·	18	13	51*	71*
NC(=O)C(C1=CCCCC1)c1ccccc1 (centres undefined)	-4	·	·	-5	-4	-6	·
O=C(NCC1CC1)c1onc(CSc2ccncc2)c1C(=O)NCC1CC1	-6	8	-6	15	-1	50*	32
O=C(C1CC1)N1N=C(c2ccc(Cl)cc2)CC1(O)C(F)(F)F (centres undefined)	3	3	-1	12	-2	·	·
Cc1nc([N+](=O)[O-])c(Br)n1CC(=O)c1ccc(Cl)cc1	12	9	4	24	1	13	·
Cc1ccccc1NC(=O)CSc1nc(Nc2ccccc2)nc(N2CCOCC2)n1	-3	-7	-5	0	10	54*	46*
CCCCNC(=O)CSc1nc2ccc(Nc3nc(N4CCOCC4)nc(N4CCOCC4)n3)cc2s1	1	-9	-2	10	33	57*	-3
CCOC(=O)c1c(NC(=O)C2C3C=CC(CC3)C2C(=O)O)sc(C)c1C (centres undefined)	-8	21	-11	-18	2	·	·
COc1cc(OC)c2c(-c3ccccc3)cc(=O)oc2c1C(CC(=O)N1CCCC1)c1ccc2c(c1)OCO2 (centres undefined)	21	4	6	11	8	7	·
COc1ccccc1C(c1nnnn1Cc1ccccc1)N1CCN(C2CCCC2)CC1 (centres undefined)	-7	-7	-1	5	-3	7	·
O=C(N/N=C/c1ccc(Cl)cc1)c1sccc1OCc1ccc(F)cc1	5	28	-4	2	34	50*	54*
O=C(CSc1nc(Nc2ccccc2)nc(N2CCOCC2)n1)N1CCCC1	-4	6	-4	-17	2	71*	41*
Cc1ccc(-c2nnc3n2CCCCC3)cc1	-2	2	-2	-12	-3	-1	·
Cc1ccc(C2/C=C\CC(NC(=O)OCC3c4ccccc4-c4ccccc43)CC(=O)N2Cc2ccccc2)cc1 (centres undefined)	17	·	·	24	17	18	·
CC1CCCCN1S(=O)(=O)c1ccc(C(=O)N2CCOCC2)cc1 (centres undefined)	-4	0	-2	-5	2	·	·
Fc1ccc(Oc2nc(-c3ccccn3)nc3ccccc23)cc1	12	28	-4	30	-15	56*	42*
O=C(Nc1cccc(Cl)c1)c1nc[nH]c1C(=O)NCCCNC(=O)c1[nH]cnc1C(=O)Nc1cccc(Cl)c1	0	-1	-2	-3	-22	70*	85*
CC1(C)C(=O)Nc2ccccc2N1C(=O)COC(=O)Cc1ccccc1F	-6	3	0	7	4	9	·
Cc1cc(S(=O)(=O)N(Cc2cccs2)Cc2ccccc2F)ccc1-n1cnnn1	3	0	-1	19	31	-22	·
CCOC(=O)N1CCC(N2Cc3cccc(C(=O)Nc4ccc(CC)cc4)c3C2=O)CC1	-4	9	-4	-8	29	70*	27
CCOC(OCC)c1cc2ccccc2cn1	-1	4	1	1	0	7	·
C[C@H](CO)N1C[C@H](C)[C@H](CN(C)S(=O)(=O)c2ccc(Cl)cc2)OCc2ccccc2-c2c(n(C)c3ccccc23)C1=O	0	·	·	·	16	51*	80*
CCN(Cc1ccccc1)c1ccccc1	-1	·	·	18	0	·	·
COc1ccc(NS(=O)(=O)c2ccc3oc(=O)c4[nH]c(=O)c(=O)n(C)c4c3c2)cc1	2	-10	-1	7	-1	·	·
O=C(CSc1ccc(-c2cccc([N+](=O)[O-])c2)nn1)N1CCCC1	-6	-8	-1	12	4	60*	3
SMILES	CXCR6 block	APJ antagonist	APJ agonist	CCR6 antagonist	EBI2 block	H9c2 TAG inh	TAG conf
CCn1cc(C(=O)NCC(OC)OC)c(=O)c2cc(S(=O)(=O)N(C)C3CCCCC3)ccc21	-9	12	-7	10	-1	·	·
CCCOc1ccc(/C=C2/C(=O)ON=C2C)cc1OCC	-5	5	4	1	0	·	·
COc1cc(C2c3cc4c(cc3OC(C)(N3CCCC3)C2C)OCO4)cc(OC)c1OC (centres undefined)	-2	·	·	-1	7	56*	56*
O=C(Oc1c(Cl)cc(Cl)c2cccnc12)c1cccs1	34	4	-3	28	15	2	·
COc1ccc(OC)c(NC(=O)CN(c2ccc(C(C)C)cc2)S(=O)(=O)c2c(C)noc2C)c1	4	-4	-1	15	25	15	·
CCCS(=O)(=O)NC(=O)C1(C)CCCN(C(=O)Cc2ccc3ccccc3c2)C1 (centres undefined)	6	·	·	·	-3	2	·
COc1ccc(CC(N)c2csc(NC(=O)NCc3ccccc3)n2)cc1 (centres undefined)	-2	·	·	·	-15	53*	42*
Cc1nn(-c2ccccc2)c2c1CC(=O)Nc1ccccc1-2	5	·	·	5	-18	74*	87*
CCCC[C@H](CN[C@@H](CNC)[C@H](C)CC)NCCC12CCC(CC1)C2	14	19	5	12	-7	51*	70*
Cc1csc(=O)n1CCC(=O)N(C)Cc1c(F)cccc1Cl	3	-4	-1	7	3	-22	·
COc1cc(OC)c2c(-c3ccccc3)cc(=O)oc2c1C(CCN1CCCCC1)c1ccc2c(c1)OCO2 (centres undefined)	-3	6	4	11	7	58*	41*
CC(C)(C)C(=O)Nc1cc(S(=O)(=O)Nc2ccc(Cl)cc2)ccc1Cl	-8	4	2	-9	3	·	·
Cc1ccc(CSc2nnc([C@@H]3CCCN3C(=O)OC(C)(C)C)o2)cc1	8	-9	4	16	-3	-3	·
CCOc1c(Br)cc(CNC2CCCCCCC2)cc1OC	4	5	-3	-8	7	70*	80*
CC1(C(=O)Nc2cccc(Oc3ccccc3)c2)Cc2c(-c3ccc4c(c3)OCO4)ccnc2O1 (centres undefined)	9	·	·	·	2	63*	47*

Compound activity: PubChem, Sanford-Burnham Center for Chemical Genomics
